Assay results gathered from unrelated publications.
Protocols differ between the studies behind these lines. Converted amounts (≈) assume the structure as drawn.

Structure (SMILES) | target or system | assay | test system | conditions | endpoint | result
COC(=O)c1cc(-c2cccc(NC(=S)Nc3ccc([N+](=O)[O-])cc3)c2)on1 | Mycolicibacterium fortuitum | microbial growth, broth dilution | ATCC6841 | 48 h | MIC | > 64 µg/mL
CO[C@H]1/C=C/O[C@@]2(C)Oc3c(C)c(O)c4c(O)c(c(/C=N/N5CCN(C)CC5)c(O)c4c3C2=O)NC(=O)/C(C)=C\C=C\[C@H](C)[C@H](O)[C@@H](C)[C@@H](O)[C@@H](C)[C@H](OC(C)=O)[C@@H]1C | Mycobacterium marinum | microbial growth | ATCC927 | – | MIC | < 0.2 µg/mL
N#Cc1ccc(NC(=S)NN=Cc2ccccc2)cc1 | CCRF-CEM | cell growth or viability | – | 72 h | IC50 | 83 µg/mL
CCOC(=O)c1c(CSc2ccccc2)n(C)c2cc(Br)c(O)c(CN(C)C)c12 | Cowpox virus | microbial growth | – | – | MIC50 | > 37 µM
CC(C(=O)N1CCCCC1)c1cccc(C(OC(=O)N2CCCCC2)c2ccccc2)c1 (stereo not shown) | CCRF-CEM | cell growth or viability | – | 72 h | IC50 | 13 µM
[H]/N=C(/N)N[C@H]1[C@H](O)[C@@H](O)[C@H](O[C@@H]2O[C@@H](C)[C@](O)(C=O)[C@H]2O[C@@H]2O[C@@H](CO)[C@H](O)[C@@H](O)[C@@H]2NC)[C@@H](N/C(N)=N\[H])[C@@H]1O | Mycolicibacterium fortuitum | microbial growth | ATCC6841 | – | MIC | 50 µg/mL
COC(=O)c1cc(-c2cccc(NC(=O)Nc3ccc(C(F)(F)F)cc3)c2)on1 | Mycolicibacterium fortuitum | microbial growth, broth dilution | ATCC6841 | 48 h | MIC | > 64 µg/mL
Cc1ccc(-c2nc3ccc(C)cn3c2CC(=O)N(C)C)cc1 | Mycobacterium marinum | microbial growth | – | 5 days | MIC | > 50 µM
Nc1ccn(C[C@@H](CO)OCP(=O)(O)O)c(=O)n1 | Cowpox virus | viral replication | – | – | IC50 | 30 µM
Nc1nc2c(ncn2COCCO)c(=O)[nH]1 | Cowpox virus | microbial growth | – | – | MIC50 | 250 µM (≈ 56.3 µg/mL)
CC(C(=O)N1CCCC1)c1cccc(C(OC(=O)N2CCCC2)c2ccccc2)c1 (stereo not shown) | CCRF-CEM | cell growth or viability | – | 72 h | IC50 | 42 µM
COC(=O)c1cc(-c2cccc(NC(=O)Nc3ccccc3F)c2)on1 | Mycolicibacterium fortuitum | microbial growth, broth dilution | ATCC6841 | 48 h | MIC | > 64 µg/mL
N#Cc1ccc(NC(=S)NN=Cc2ccc(N(CCCl)CCCl)cc2)cc1 | CCRF-CEM | cell growth or viability | – | 72 h | IC50 | 0.7 µg/mL
COC(=O)c1cc(-c2cccc(NC(=O)Nc3cc(Cl)ccc3Cl)c2)on1 | Mycolicibacterium fortuitum | microbial growth, broth dilution | ATCC6841 | 48 h | MIC | > 64 µg/mL
CC(C)CN(C[C@@H](O)[C@H](Cc1ccccc1)NC(=O)O[C@H]1CO[C@H]2OCC[C@H]21)S(=O)(=O)c1ccc(N)cc1 | Human immunodeficiency virus 1 | viral replication | MT4 | – | IC50 | 0.0032 µM
COC(=O)c1cc(-c2cccc(NC(=O)Nc3ccccc3)c2)on1 | Mycolicibacterium fortuitum | microbial growth, broth dilution | ATCC6841 | 48 h | MIC | > 64 µg/mL
Nc1ccn(C[C@@H](CO)OCP(=O)(O)O)c(=O)n1 | Cowpox virus | microbial growth | – | – | MIC50 | 22 µM (≈ 6.14 µg/mL)
CCOC(=O)c1nnn(-c2cccc(NC(=O)Nc3ccc(Cl)c(Cl)c3)c2)c1C | Mycolicibacterium fortuitum | microbial growth, broth dilution | ATCC6841 | 48 h | MIC | > 64 µg/mL
Cc1ccnc2c1NC(=O)c1cccnc1N2C1CC1 | Human immunodeficiency virus 1 | viral replication, inhibitor | human PBMC | clinical isolate | IC90 | 0.227 µM
